# From PubChem
# mABHD4 FP – ABHD4 (mouse) inhibition, primary FP screen; inhibition, % at 8.92 µM; purified mABHD4, FP-Rh probe fluorescence polarization; Q8VD66; actives 0.54% (n = 370,000);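 active means inhibition exceeding the mean over every tested compound plus 3 SD, cut at about 30% in these data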;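 further: 0% = plate median of compound wells and 100% = S159A mutant with DMSO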
#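 Test system: mouse ABHD4 enzyme, wild type. Reagent: FP-Rh fluorescent activity-based probe, added after compound pre-incubation. Timing: pre-incubation 45 min, probe exposure 60 min, at 25 °C. Technique: FP readout, ex 525 nm / em 598 nm. Benchmarks: high control S159A mutant with DMSO, low control median of compound wells.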
# HTRA1 inh – HTRA1 (human) protease inhibition. recombinant HTRA1, FP-rhodamine activity-based probe, fluorescence polarization. inhibition, % at 5.96 µM. actives 0.5% (n = 340,000). AID 504803; in the data active means inhibition above about 36%;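 further: 0% = enzyme with DMSO and 100% = wells lacking enzyme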
# SIAE primary – human SIAE inhibition, primary screen | SIAE FP-Rh probe binding, fluorescence polarization | inhibition, % at 9.66 µM | actives 0.69% (n = 370,000);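 active means inhibition above a cutoff: mean of compounds within the control limits plus 3 SD of those, cut at about 17% in these data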;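 further: 0% = plate median of compound wells and 100% = probe without SIAE protein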
# PRMT1 FP inh – inhibitors of human PRMT1; recombinant PRMT1, activity-based probe fluorescence polarization; inhibition, % at 2.79 µM; actives 1.3% (n = 370,000);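 active means inhibition above about 21% made by adding two undisclosed values, limit read from the data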
# Target sequence (Q99873 whole entry, looked up): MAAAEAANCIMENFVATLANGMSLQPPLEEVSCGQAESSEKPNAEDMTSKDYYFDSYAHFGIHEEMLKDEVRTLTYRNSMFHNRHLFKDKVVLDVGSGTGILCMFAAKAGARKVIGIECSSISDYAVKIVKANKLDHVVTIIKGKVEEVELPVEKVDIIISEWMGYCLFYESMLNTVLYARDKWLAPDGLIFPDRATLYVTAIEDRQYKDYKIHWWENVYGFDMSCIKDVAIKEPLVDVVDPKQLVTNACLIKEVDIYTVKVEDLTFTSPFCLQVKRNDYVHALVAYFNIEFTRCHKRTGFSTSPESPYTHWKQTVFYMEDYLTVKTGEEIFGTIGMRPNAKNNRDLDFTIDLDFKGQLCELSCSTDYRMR
# rCAG RNA binder – r(CAG) repeat RNA binding | TO-PRO-1 dye displacement fluorescence | inhibition, % at 3 µM | actives 1.3% (n = 370,000) | AID 651821;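 active means inhibition above the plate cutoff, the mean of all test compounds on that plate plus 3 SD, cut at about 35% in these data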;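 further: 0% = DMSO alone and 100% = 100 µM mitoxantrone as full dye displacement; higher means more dye released from RNA so lower well fluorescence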
# PRMT1 confirm – PRMT1 (human) inhibition, FP confirmation; shares compounds with PRMT1 FP inh; recombinant His-PRMT1, activity-based probe fluorescence polarization; inhibition, % at 2.79 µM; actives 42% (n = 3,300); AID 687036;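 active means mean inhibition across replicates above the hit cutoff derived for the earlier primary screen, cut at about 22% in these data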
# An asterisk follows results filed as active; nt = no result shown. The list is not random: actives were taken first. Their share in the collection is about 3.3%.
SMILES,mABHD4 FP,HTRA1 inh,SIAE primary,PRMT1 FP inh,rCAG RNA binder,PRMT1 confirm
CC(C)CCC(CC(C)O)C(=O)NNC(=S)Nc1ccccc1 (stereo not drawn),4,4,12,-1,-2,nt
N#CC1=C(SCC(=O)c2ccccc2)NC2=C(C(=O)CCC2)C1c1ccco1 (stereo not drawn),13,-6,-3,35*,18,3
CC(C)c1ccc(/C=C2\SC(=O)N(CC(=O)NC3CCS(=O)(=O)C3)C2=O)cc1 (stereo not drawn),-9,-6,-17,14,9,nt
COC(=O)c1cc2c(c3c4cc(OC)ccc4n(S(=O)(=O)c4ccc(OC)cc4)c13)C(=O)N(Cc1ccccc1OC)C2,-5,nt,-11,-1,15,nt
C=CC[C@@H](CC(=O)NCCO)C(=O)N[C@H](C)COC(=O)[C@@H](CC=C)Cc1ccc(F)cc1,-2,1,3,1,-7,nt
Fc1ccc(F)c(C2=NNC(=NCC3CCCO3)SC2)c1 (stereo not drawn),-6,35,-5,38*,2,10
Cc1ccc2c(C)c(C(=O)N3CCN(Cc4ccccn4)CC3)oc2c1C,2,-5,11,0,-9,nt
N#CCSCC(=O)Nc1ccc(Cl)cc1,0,6,1,14,-1,nt
Cc1ccc(Cn2nnc3c2-c2cc(F)ccc2S(=O)(=O)N(C(C)(C)C)C3)cc1,-9,nt,4,-4,3,nt
Nc1ccccc1N=c1ssnc1Cl,1,-5,4,69*,5,58*
CCNc1nc(NC(C)(C)C)nc(N2CCCC2)n1,8,0,4,32*,-11,3
O=C(CSc1nc(O)c(Cc2ccccc2)c(=O)[nH]1)c1ccccc1,7,8,-3,47*,6,34*
Cc1cc(=S)nc(-c2ccccn2)[nH]1,3,10,9,33*,-4,12
CC/C(=C/c1sc2ccc(C)cc2[n+]1CCCS(=O)(=O)[O-])SC,3,nt,2,39*,3,23*
O=C(N/N=C/C=C\c1ccco1)c1cccs1,21,nt,11,33*,22,23*
COCCN(Cc1ccc(C)c(Br)c1)C(=O)Cn1cnc(S(=O)(=O)N2CCCC2)c1,1,-2,-8,2,-4,nt
COc1ccc(N2C(=O)CC(Sc3nnc(-c4ccccc4F)n3C)C2=O)cc1 (stereo not drawn),-3,2,-1,36*,2,48*
Cc1nc2sc(C(c3ccco3)N3CCN(c4ccc(F)cc4)CC3)c(O)n2n1 (stereo not drawn),-7,-1,12,25*,8,-3
Oc1ccc(C(=S)N2CCN(Cc3ccccc3)CC2)cc1,-3,-3,0,38*,1,54*
COC(=O)c1cc(S(=O)(=O)N2CCN(c3ccccc3Cl)CC2)cn1C,-3,nt,-1,2,6,nt
Cc1c(OCC(=O)NC(Cc2ccc(Cl)cc2)C(=O)O)ccc2c(-c3ccccc3)cc(=O)oc12 (stereo not drawn),-10,0,-8,-6,13,nt
NCC(O)COCCC12CC3CC(CC(C3)C1)C2 (stereo not drawn),2,3,-5,-2,6,nt
Oc1ccc(CNc2ccc(F)cc2)c2cccnc12,5,20,11,6,7,nt
CC(C)(C)OC(=O)NCCc1ccccc1/C=C/S(=O)(=O)NC1CCCC1,5,nt,0,5,3,nt
CN=C1S/C(=C\c2ccc(OCC(=O)OC)c(OC)c2)C(=O)N1C,0,1,-5,-7,-5,nt
SMILES,mABHD4 FP,HTRA1 inh,SIAE primary,PRMT1 FP inh,rCAG RNA binder,PRMT1 confirm
Cc1ccc(NC(=O)c2sc3nc(N4CCOCC4)c4c(c3c2N)CCCC4)cc1,4,-23,1,27*,10,20
S=c1[nH]nc(-c2ccccc2)n1/N=C/c1cccc(Br)c1,-3,-6,2,13,33,nt
Cc1ccccc1CN1CCCCC(NC(=O)c2c(F)cccc2F)C1=O (stereo not drawn),2,nt,7,0,0,nt
Cc1cc(C)n(CC(=O)NC2C(=O)N3C(C(=O)O)=C(CSc4nnc(C)s4)CSC23)n1 (stereo not drawn),9,-2,-5,35*,9,20
Nc1c(S(=O)(=O)c2ccccc2)c2nc3ccccc3nc2n1Cc1ccco1,-14,-6,-24,33*,12,2
COC(=O)CNc1ccc2c(c1)OCO2,12,9,6,36*,5,5
CC(C)Cn1c(N)c(C(=O)CSc2ncccn2)c(=O)n(C)c1=O,-6,-5,-6,58*,-6,4
COc1ccccc1C(=O)Oc1ccc2c(c1)O/C(=C\c1ccncc1)C2=O,4,-5,1,38*,-11,13
C=CCN(C)CC#CCCCCl,3,nt,3,-2,0,nt
O=C(CNC(=O)c1ccco1)N/N=C/c1ccc(O)c([N+](=O)[O-])c1,9,7,1,1,5,nt
O=C1c2[nH]nc(-c3ccccc3)c2C(c2ccc(F)cc2)N1Cc1ccccc1 (stereo not drawn),-27,nt,-10,14,6,nt
CC(C)(C)c1ccc(C#C[C@@H]2C=C[C@@H](O)[C@@H](COC(=O)Nc3ccccc3)O2)cc1,-19,nt,-7,0,2,nt
CSc1nc2c(c(=O)[nH]c(=O)n2C)n1Cc1ccc(Cl)cc1,3,0,3,66*,1,7
CCS(=O)(=O)C1=NSC2=NC(=O)/C(=C\c3ccc(OC(=O)c4ccco4)c(OC)c3)C(=N)N21,3,2,-9,0,21,nt
Cc1c(Cl)cccc1NC(=O)C1CC(=O)N(C2CCCC2)C1 (stereo not drawn),-6,-1,0,3,1,nt
Cc1cc[n+](-c2[nH]c(=O)sc2/C=N/NC([S-])=Nc2ccccc2)cc1,23,19,10,67*,1,29*
Oc1ccc(C(=S)N2CCN(c3cccc(Cl)c3)CC2)cc1,-25,-29,0,29*,11,3
CCC(=O)Nc1ccc(NC(=S)NC(=O)/C=C/c2ccco2)cc1,14,-4,14,8,21,nt
O=C1/C(=C/c2ccccc2O)SC(=S)N1Cc1cccnc1,-7,-9,-10,55*,7,35*
O=C(NC1CCCC1)C1(C(=O)C2CC2)CC(c2ccccn2)=NO1 (stereo not drawn),3,nt,3,-1,0,nt
Nc1nc(=O)c2ccccc2s1,-1,5,-8,36*,1,25*
Cc1ccc(/C=C/C(=O)NCc2cccs2)o1,3,3,1,32*,5,19
COc1ccc(C(=O)Nc2ccccc2C(=O)NCCN2CCOCC2)cc1,-1,-3,5,0,-4,nt
CN(C)C1CN(Cc2cn(Cc3ccc(C(F)(F)F)cc3)nn2)S(=O)(=O)C1 (stereo not drawn),4,nt,-6,-2,1,nt
CC(C)OC(=O)CSc1nnc(-c2ccc(C(C)(C)C)cc2)n1N,6,8,0,53*,-7,60*
